# The list is not random: actives were taken first. Their share in the collection is about 27%.
# CYP2C9 act: CYP2C9 (human) activation; recombinant CYP2C9, luciferin-H conversion, luminescence; hits give high values; factor 1 = untreated enzyme, 0 = blocked; activation factor at 5 µM; 1.4% of 96,000 active;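 active = activation factor of 2 or more for CYP2C9 at a 5 µM dose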;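 also: 0 = sulfaphenazole-blocked wells and 1 = vehicle-only wells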
# CYP2C9 inhib: inhibitors of human CYP2C9 | P11712 | CYP2C9 Supersomes, luciferin-H conversion, luminescence | inhibition, % at 5 µM | 20% of 96,000 active;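 active = blocking of liver enzyme CYP2C9 beyond about 50% at 5 µM, limit read from the data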
# HIV Rev-RRE inh: inhibitors of HIV-1 Rev-RRE RNA interaction | AID 704 | Rev peptide-RRE RNA binding, FRET | inhibition, % at 8 µM | P05866 | 0.79% of 97,000 active;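 active = inhibition above the screen-wide mean plus 3 SD, cut at about 35% in these data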;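 also: 0% = median DMSO wells and 100% = median Neomycin B control wells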
# Target sequence (P05866 whole entry, looked up): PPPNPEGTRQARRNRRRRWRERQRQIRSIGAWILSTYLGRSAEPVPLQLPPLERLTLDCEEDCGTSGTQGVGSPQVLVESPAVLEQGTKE
#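 Test system – labelled RRE RNA duplex and labelled Rev peptide · Signal – fluorescein-to-Cy5 FRET, 480 nm excitation · Evaluation – % inhibition of FRET ratio versus controls · Benchmarks – DMSO low control, neomycin B high control · Incubation – 5 min RNA-compound premix plus 15 min binding step, 25 °C · Medium – HEPES pH 7.5 salt buffer with EDTA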
# CYP2C19 inh: blocks human cytochrome P450 2C19. P33261. CYP2C19 Supersomes, luciferin-H EGE luminescence, 30 min. inhibition, % at 5 µM. 21% of 96,000 active. AID 778;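 active = CYP2C19 inhibition above a set limit at 5 µM in the primary screen, cut at about 50% in these data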;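 also: plate controls were negative control wells for no effect and 2.5 mM tranylcypromine positive control for full effect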
# Cav32 inh: human Cav3.2 channel inhibition, primary screen; O95180; Cav3.2-expressing cells, Fluo-4 calcium fluorescence FDSS; hits give low values; B-score at 10 µM; 4% of 100,000 active;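 active = single-dose well whose peak fluorescence ratio is a statistical outlier from its plate by either plate-standardised score or position-corrected B-score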
# CYP2C19 activ: increases human CYP2C19 enzyme activity. activation factor at 5 µM. 96,000 tested, under 10 active. P33261. recombinant CYP2C19, luciferin-H EGE luminescence; hits give high values; 0 = fully inhibited enzyme, 1 = untreated enzyme;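 active = activation factor of at least 2 at 5 µM in the primary screen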;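 also: 0 = wells with 2.5 mM tranylcypromine and 1 = vehicle-only wells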
# Starred values were filed as active, the others as inactive; . = not tested or not shown.
SMILES,CYP2C9 act,CYP2C9 inhib,HIV Rev-RRE inh,CYP2C19 inh,Cav32 inh,CYP2C19 activ
CCOC(=O)C(NS(=O)(=O)c1ccccc1)(C(F)(F)F)P(=O)(OCC(C)C)OCC(C)C (stereo not given),0.8,16,-4,10,-0.013,0.9
COc1ccc(NC(=O)C23CC4CC(C2)CC(n2cnc(Br)n2)(C4)C3)cc1Cl,1,0,8,10,.,0.9
O=C(NCc1ccco1)c1cc(S(=O)(=O)N2CCOCC2)c(Cl)cc1Cl,1,0,.,2,0.24,1
CN(C)c1ccc(-c2nnn(Cc3ccccc3Br)n2)cc1,1.4,-36,5,96*,0.05,0
Cc1c(Cl)ccc2c1NC(=O)[C@]21[C@@H]2C(=O)N(Cc3ccccc3)C(=O)[C@@H]2[C@@H]2CCCN21,0.3,73*,12,66*,-3.1,0.3
CN1CCC(OC(=O)COc2ccc(C(C)(C)C)cc2)CC1,1,4,-6,6,.,0.9
O=C(Nc1ccc2c(c1)OCO2)c1cncc(Br)c1,0.9,8,7,14,1.1,0.9
CCOC(=O)CCc1nc2ccccc2[nH]1,0.8,24,-3,69*,0.59,0.3
Cc1occc1-c1nnc(SCC(=O)N2c3ccccc3CCc3ccccc32)n1C,0.7,32,-3,29,0.52,0.7
Cc1ccc(C)c(N2CCN(C(=O)c3cc4ccccn4n3)CC2)c1,0.7,29,16,25,-2.3,0.8
Cc1c(C(=O)OCCOc2ccccc2)[nH]c2c1C(=O)CCC2,0.1,91*,2,91*,-0.51,0.1
O=C(NCC1CCCO1)C(c1ccc(F)cc1)N(Cc1ccc(F)cc1)C(=O)Cn1nnc(-c2cccs2)n1 (stereo not given),.,.,5,.,-1.6,.
CCOC(=O)c1cnn(-c2ccc(Cl)cc2)c1C1CCN(C(=O)OC(C)(C)C)CC1,0.2,85*,-1,89*,.,0.1
Cn1c(=O)c2c(nc(Oc3ccccn3)n2C)n(C)c1=O,1,-2,.,-7,.,1.1
COc1ccc2c(c1)N(C)C(=O)CC(c1ccccc1)=N2,0,98*,2,94*,-1.6,0.1
Cc1cccc(N2C(=O)CC(Sc3nc(-c4ccccc4)c4cc(Cl)ccc4n3)C2=O)c1 (stereo not given),0.4,58*,-1,25,-2,0.7
O=C(CCC1CCCCC1)NNC(=O)NC12CC3CC(CC(C3)C1)C2,0.8,16,4,95*,-2.6,0
O=c1c(Oc2ccccc2)coc2cc(O)cc(O)c12,.,.,.,.,-0.88,.
COCCCn1c(SCC(=O)N2CCc3ccccc32)nnc1-c1ccco1,.,.,0,.,0.74,.
Cc1cc(OCCCC(=O)N2CCCCC2)cc(C)c1Cl,1,-2,11,93*,-3.7,0.1
CCc1cccc(NC(=O)c2ccc(NS(=O)(=O)c3c(C)noc3C)cc2)c1,0.5,51*,4,7,-3.6,0.9
CSc1oc(-c2ccco2)nc1S(=O)(=O)c1ccc(F)cc1,.,.,.,.,0.78,.
CC(=O)Nc1ccc(-c2nnc(SCc3c(C)cc(C)cc3C)n2C)cc1,0.8,15,5,2,0.61,1
COc1ccc(-c2[nH]ncc2/C=N\NS(=O)(=O)c2ccc(Cl)cc2)cc1,0.3,68*,0,90*,-2,0.1
Cn1c(SCC(=O)OC2CCCCC2)nnc1-c1ccco1,.,.,4,.,-0.063,.
SMILES,CYP2C9 act,CYP2C9 inhib,HIV Rev-RRE inh,CYP2C19 inh,Cav32 inh,CYP2C19 activ
O=C(NCC(c1cccnc1)N1CCOCC1)c1cccs1 (stereo not given),1.1,-10,8,-16,-0.077,1.2
COc1ccc(CNC(=O)c2ccc(N3CCC4(CC3)CC(c3ccc(Cl)cc3)=NO4)c(N)c2)cc1,.,.,.,.,-1.6,.
Cc1ccc(C)c(NC(=O)C2C(c3ccccc3)C2(Cl)Cl)c1 (stereo not given),0.9,10,12,10,-4.6*,0.9
COc1ccc(-c2nc3ccccn3c2NCc2ccc3c(c2)OCO3)cc1,.,.,1,.,-4*,.
O=C(O)c1cnc(-c2ccccc2)nc1Sc1ccc(Cl)cc1Cl,0.5,53*,4,-7,-0.99,1.1
CCc1nccn1S(=O)(=O)c1ccc(OC)c(C)c1C,1.1,-9,-1,71*,-3.8*,0.3
Cc1cc(F)ccc1S(=O)(=O)Nc1ccccc1C(=O)Nc1ccc2[nH]c(=O)[nH]c2c1,0.2,81*,.,9,.,0.9

# Screening data: PubChem BioAssay, several laboratories
